The nature of assay [1]: Decrease in HscA70-mRNA expression in Hepatitis B virus infected in human HepG2(2.2.15) cells at 13 uM after 24-36 hrs by RT-PCR analysis. Format: functional, cell-based.
Assay [2] deals with Hepatitis B virus. In words: Antiviral activity against Hepatitis B virus infected in human HepG2(2.2.15) cells assessed as decrease in intracellular viral DNA level at 13 uM after 72 hrs by RT-PCR analysis. Format: functional, organism-based. The gist of the method: (§1)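 HepG2.2.15 cells (HBV genome-transfected, MEM + 10% FBS) treated 72 h with drug alone or in two-drug combination. Entecavir 0.6 μg/ml (2.16 μM), adefovir 3 μg/ml (5.9 μM), lamivudine 3 μg/ml (13 μM), oxymatrine 30 μg/ml (113 μM). Intracellular HBV DNA by SYBR Green real-time PCR, relative to untreated. Experiment repeated twice; means and SD, Student's t test.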

The test system of assay [3] is Hepatitis B virus. In words: Antiviral activity against Hepatitis B virus infected in human HepG2(2.2.15) cells assessed as decrease in intracellular viral DNA level at 2.16 uM after 72 hrs by RT-PCR analysis. Format: functional, organism-based. The essentials:
as §1

Calls of active or inactive are those of the source. No cut-off for these calls is given here.

On to `Nc1ccn([C@@H]2CS[C@H](CO)O2)c(=O)n1`, for which, in assay [1], the outcome was inactive. The outcome with Hepatitis B virus [2] was Active.

Regarding `C=C1[C@H](CO)[C@@H](O)C[C@@H]1n1cnc2c(=O)[nH]c(N)nc21`, in the assay on Hepatitis B virus [3], the outcome was Active.
